# Compound activity from PubChem.
# H9c2 protect – protects H9c2 cardiomyocytes from peroxide injury; protection from H2O2 cell death, % at 20 µM; AID 588492; H2O2 injury protection, ATPLite, 2 h; 0.63% of 360,000 active;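 active = compounds giving at least 50% protection of heart cells from peroxide-induced death in the single-dose screen, raw or plate-pattern-corrected value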;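 note: 0% = DMSO wells with peroxide and 100% = DMSO wells without peroxide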
# DAGLB inh – diacylglycerol lipase beta (human) inhibition. Q8NCG7. HEK293T DAGLB membrane lysate, EnzChek fluorogenic substrate. inhibition, % at 5.17 µM. 0.059% of 340,000 active; in the data active = inhibition above about 34%;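 note: 0% = enzyme with vehicle and 100% = wells lacking enzyme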
# Target sequence (Q8NCG7 whole entry, looked up): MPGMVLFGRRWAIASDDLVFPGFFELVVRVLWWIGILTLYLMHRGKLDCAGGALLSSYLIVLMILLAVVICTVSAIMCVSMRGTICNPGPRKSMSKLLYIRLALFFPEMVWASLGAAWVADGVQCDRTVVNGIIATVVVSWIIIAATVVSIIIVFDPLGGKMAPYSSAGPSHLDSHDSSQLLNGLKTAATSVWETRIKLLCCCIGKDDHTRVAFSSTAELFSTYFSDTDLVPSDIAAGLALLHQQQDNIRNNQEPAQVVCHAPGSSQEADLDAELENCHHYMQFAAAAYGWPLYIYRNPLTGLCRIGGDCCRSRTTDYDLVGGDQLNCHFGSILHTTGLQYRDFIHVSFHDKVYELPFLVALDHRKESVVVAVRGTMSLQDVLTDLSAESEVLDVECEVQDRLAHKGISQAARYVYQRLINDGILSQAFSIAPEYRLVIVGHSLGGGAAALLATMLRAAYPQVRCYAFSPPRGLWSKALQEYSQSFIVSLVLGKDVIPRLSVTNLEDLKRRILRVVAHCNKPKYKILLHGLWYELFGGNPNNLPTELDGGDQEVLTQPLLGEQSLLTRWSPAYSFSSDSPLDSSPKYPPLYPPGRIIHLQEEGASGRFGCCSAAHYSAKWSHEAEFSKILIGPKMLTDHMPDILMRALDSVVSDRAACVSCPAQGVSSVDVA
# DDE Tn7 FP inh – disrupts Tn7 cyclic peptide binding to fibrin D-Dimer-E complex | inhibition, % at 8.3 µM | 0.13% of 370,000 active | FP displacement of FITC-Tn7 peptide from fibrin DD(E); 0% = median of compound wells per plate;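 active = inhibition above the mean of compounds falling within the control limits plus 3 SD of them, cut at about 14% in these data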;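 note: 0% = plate median of compound wells and 100% = 10 µM Aha-Tn7 peptide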
#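 Assay system: human fibrin DD(E) protein / Input: 2 µM fibrin DD(E) / Benchmarks: high control of 10 µM Aha-Tn7 peptide / Measured by: fluorescence polarization of the labelled Tn7 tracer / Medium: Tris buffer with calcium and detergent, pH 7.8 / Timing: 10 min compound pre-incubation, 3 h probe incubation at room temperature / Repeats: one replicate per compound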
# MT1-MMP act inh – inhibitors of human MT1-MMP activation; AID 651647; P50281; GFP/RFP ratio change, % at 20 µM; 0.061% of 360,000 active; HT1080 RFP-PRO-GFP cells, GFP/RFP ratio fluorescence, overnight; percent of plate control window, DMSO zero;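 active = GFP/RFP ratio change of at least 30% with cell ATP level not reduced by more than half and red fluorescence within 50% of control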
#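 Test system: HT1080 cells expressing an RFP-PRO-GFP fluorescent reporter construct / Compound dosing: single-point 20 µM compound, 1% DMSO / Schedule: cells overnight before dosing, compound overnight, 37 °C, 5% CO2 / Evaluation: GFP/RFP fluorescence ratio / Control set: DMSO and RFP-L50D-GFP cell wells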
# Tn6 DDE FP – inhibitors of Tn6 peptide binding to human fibrin DD(E); Fibrin DD(E) TRITC-Tn6 fluorescence polarization displacement; inhibition, % at 8.3 µM; AID 720509; 0.21% of 370,000 active; P02675;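 active = inhibition above a per-campaign cutoff: mean of compounds within control limits plus 3 SD, cut at about 15% in these data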;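 note: 0% = median of all compound wells on the plate and 100% = blocking peptide control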
# TAG inh – reduces triacylglycerol accumulation in H9c2 cells | Nile Red lipid (TAG) fluorescence; cells loaded with 200 µM oleic acid | inhibition, % at 12.5 µM | 0.66% of 230,000 active;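 active = pattern-corrected inhibition of lipid staining of at least 50% with the nuclear-stain viability signal not falling by more than 50%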;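 note: 0% = DMSO wells and 100% = triacsin C control wells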
# DAGLB confirm – DAGLB (human) inhibition, confirmation screen | HEK293T DAGLB membrane lysate, EnzChek fluorogenic substrate | inhibition, % at 5.17 µM | AID 504445 | shares compounds with DAGLB inh | 73% of 190 active;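 active = mean inhibition over triplicate wells above a set limit taken from the primary lipase screen, cut at about 34% in these data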;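 note: 0% = DAGLB with DMSO and 100% = wells lacking DAGLB enzyme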
# An asterisk follows results filed as active; · = not tested or not shown. Shown are actives, neighbours in structure and some others; about 1.4% of the full set was active somewhere.
SMILES,H9c2 protect,DAGLB inh,DDE Tn7 FP inh,MT1-MMP act inh,Tn6 DDE FP,TAG inh,DAGLB confirm
CC(Sc1nc2cc([N+](=O)[O-])ccc2n1-c1ccc(F)cc1)C(=O)NCc1ccc2c(c1)OCO2 (centres undefined),17,0,6,-2,0,·,·
Cc1ccc(Cn2cc(CN3[C@H](c4ccccc4)COc4cc(Br)ccc4S3(=O)=O)nn2)cc1,·,·,-6,·,-1,·,·
O=C(O)c1ccc(NC2=C/C(=N/S(=O)(=O)c3ccccc3)c3ccccc3C2=O)cc1,-24,14,1,-2,-6,-2,·
CN(CCc1ccccn1)C(=O)c1ccc2c(c1)ncn2C1CCCCC1,·,·,2,·,5,·,·
Cc1cc(N2CCN(Cc3ccc4c(c3)OCO4)CC2)n2nc(C)nc2n1,·,·,-1,·,1,·,·
CCn1nc([N+](=O)[O-])c(C(C#N)c2nc3cc(C(F)(F)F)ccc3s2)c(Cl)c1=O (centres undefined),-21,60*,7,25,-6,·,106*
FC(F)(F)c1ccc(Cl)c(CN2CCN(c3ncc(Cc4ccccc4)cn3)CC2)c1,·,·,3,·,6,·,·
N#Cc1ccc(-c2ccc(C3Nc4ccccc4C(=O)N3O)o2)cc1 (centres undefined),47,4,-8,-12,4,-25,·
CN(C)c1ccc(N=Nc2ccccc2C(=O)OCC(=O)Nc2ccccc2C(F)(F)F)cc1,-1,35*,-6,11,-2,·,59*
CC(=O)C1=C(O)C(=O)N(c2cc(C(C)(C)C)on2)C1c1ccc(Br)cc1 (centres undefined),-4,46*,-3,13,1,3,42*
O=C1CC(=C(c2ccccc2)c2ccccc2)C(=O)N1CCCCN1CCN(c2cccc(Cl)c2)CC1,14,45*,-1,-1,-8,8,53*
CC(=O)c1c(C)oc2ccc(NS(=O)(=O)c3ccc(O)c(C(=O)O)c3)cc12,-3,57*,0,4,-11,·,53*
COc1ccc(N(CC(=O)NCc2ccco2)S(C)(=O)=O)cc1,6,65*,0,5,-1,·,-9
CCOc1cc(-c2nc(-c3ccccc3)c(-c3cc([N+](=O)[O-])ccc3C)[nH]2)ccc1O,-4,2,-1,1,-4,·,·
Cc1ccccc1C1c2[nH]c3ccccc3c2C[C@H]2C(=O)N(c3ccccc3C(=O)NCCCN3CCOCC3)C(=O)N12 (some centres undefined),55*,-1,-2,-8,-3,·,·
Cc1ccc(CNC(=O)c2ccc(S(=O)(=O)N3CCCCC3)cc2)cc1,0,1,-6,-2,-4,-15,·
Cc1ccc(C2C(/C=C3/SC(=S)NC3=O)=C(c3cccs3)Oc3ccccc32)cc1 (centres undefined),-27,39*,1,-20,-4,·,44*
O=C(C[C@H]1C[C@H](C(=O)N2CCCCC2)[C@@]2(CCc3ccccc3)c3[nH]c4cc(-c5ccco5)ccc4c3CCN2C1=O)NCc1ccco1,-6,4,-4,-21,-4,37,·
N#Cc1ccc(CCc2ccccc2)[nH]c1=O,6,3,5,4,0,-4,·
CCn1c(=O)n(CC(=O)N2CCCN(Cc3ccccc3)CC2)c(=O)c2ccccc21,·,·,2,·,3,·,·
O=C(COC(=O)Cc1cccs1)Nc1ccc(OC(F)(F)F)cc1,0,-2,6,6,88*,4,·
Cc1ccc(CNC(=O)c2ccc(N3CCC4(CC3)CC(c3ccccc3)=NO4)c(NC(=O)c3ccccc3)c2)cc1,-3,0,-5,-2,-5,6,·
CC1(C)CC(=O)C2=C(C1)c1c(ccc3ccccc13)NC2c1cc([N+](=O)[O-])cc([N+](=O)[O-])c1O (centres undefined),-16,42*,2,-1,-1,·,39*
O=C(COc1c(Cl)cc(Cl)cc1Cl)N/N=C/c1ccc[nH]1,·,·,3,·,-3,·,·
O=C(NCC(=O)N(Cc1ccccc1)C(C(=O)NCC1CCCO1)c1ccccc1)c1ccco1 (centres undefined),33,1,6,-4,-3,·,·
SMILES,H9c2 protect,DAGLB inh,DDE Tn7 FP inh,MT1-MMP act inh,Tn6 DDE FP,TAG inh,DAGLB confirm
O=[N+]([O-])c1ccc(/C=N/Nc2ccc3ccccc3c2)o1,-4,48*,-6,-30,-7,·,63*
COC(=O)[C@]1(CNS(=O)(=O)c2ccc(F)cc2)CC(=O)N(C)[C@@H]1c1ccccc1,·,·,1,·,6,·,·
COc1cccc(C(=O)Nc2cccc(C(=O)NC3=NN(c4c(Cl)cc(Cl)cc4Cl)C(=O)C3)c2)c1,-2,36*,-10,-3,-10,3,17
Cc1cc(F)ccc1C(=O)N1CCC(Oc2cccnc2)CC1,·,·,-6,·,-1,·,·
O=C(N/N=C/c1ccc(O)c(O)c1O)/C(=C/c1ccc([N+](=O)[O-])cc1)NC(=O)c1ccccc1,61*,35*,3,5,-3,-14,19
CCOc1ccc2c(c1)-c1c(ssc1=S)C(C)(C)N2,-8,39*,·,19,·,·,35*
Cc1ccc(C)c(NC2=C(Cl)C(=O)OC2OC(=O)c2ccco2)c1 (centres undefined),3,40*,0,-2,8,·,34
O=C(Nc1cccc(C(F)(F)F)c1)c1cccc(NS(=O)(=O)c2ccc(O)c(C(=O)O)c2)c1,10,41*,-8,-6,-2,·,29
CC1CCCCC12NC(=O)N(CC(=O)N(C)Cc1nc3ccccc3c(=O)[nH]1)C2=O (centres undefined),34,-3,9,2,8,-6,·
Cc1cc(C)c(S(=O)(=O)/N=C2\C=C(Nc3ccc(C(=O)O)cc3)C(=O)c3ccccc32)c(C)c1,-19,36*,-2,16,0,·,39*
CCOC(=O)C1CCN(C(=O)C(C)(C)NC(=O)Nc2ccc(N(C)C)cc2)CC1,·,·,2,·,2,·,·
CN(c1ccccc1)c1ccc(/C=C(/CCC(=O)O)c2nc3ccccc3s2)cc1[N+](=O)[O-],-4,35*,-2,4,-8,-10,50*
Nc1ccc(N=Nc2ccccc2)c2cccnc12,-7,37*,1,8,-5,·,42*
O=C(COc1ccccc1)NC1CCN(Cc2ccccc2)CC1,-1,2,5,2,3,·,·
CN1CCC(N2CCN(C3CN(C4CCCCC4)S(=O)(=O)C3)CC2)CC1 (centres undefined),3,·,-3,2,-6,·,·
O=C(CCCN1C(=O)/C(=C/c2cccs2)SC1=S)NNC(=O)c1ccccc1O,60*,6,0,7,2,·,·
COCc1cc(C)nc(OCC(=O)N/N=C/c2ccc(O)cc2O)c1C#N,52*,-1,9,6,-1,-6,·
